Measured values as given in ChEMBL document CHEMBL4014276, “Diphenylurea derivatives for combating methicillin- and vancomycin-resistant Staphylococcus aureus” (Eur J Med Chem, 2017).
Converted amounts (≈) assume the structure as drawn. The source made the active and inactive calls. The calls are words filed in the database; no cut-off is given here.

Tests used:
Staphylococcus aureus [1] = experiment: Bactericidal activity against methicillin-resistant Staphylococcus aureus USA200 NRS383 clinical isolate after 18 hrs by broth microdilution method; format: functional; settings: USA200 NRS383, 18 h
Procedure, shortened: (§1)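 From MIC wells without visible growth, 5 uL spotted onto Tryptic soy agar, incubated 37 °C for at least 18 h; MBC taken as lowest concentration giving 99.9% growth inhibition.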

Staphylococcus aureus [2] = experiment: Antibacterial activity against methicillin-resistant Staphylococcus aureus USA100 NRS382 clinical isolate after 20 hrs by broth microdilution method; format: functional; settings: USA100 NRS382, 20 h
Procedure, shortened: (§2)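 CLSI broth microdilution in cation-adjusted Mueller Hinton broth; compounds serially diluted, triplicate samples; 37 °C, 20 h. MIC read visually as lowest concentration with no visible growth; mean of triplicate determinations reported.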

Staphylococcus aureus [3] = experiment: Antibacterial activity against methicillin-resistant Staphylococcus aureus USA300 NRS384 clinical isolate preincubated followed by bacterial subculturing for 2 weeks; format: functional
Staphylococcus aureus [4] = experiment: Bactericidal activity against Staphylococcus aureus RN4220 NRS107 clinical isolate after 18 hrs by broth microdilution method; format: functional; settings: RN4220 NRS107, 18 h; procedure, shortened: as §1
Staphylococcus aureus [5] = experiment: Bactericidal activity against methicillin-resistant Staphylococcus aureus USA400 NRS123 clinical isolate after 18 hrs by broth microdilution method; format: functional; settings: USA400 NRS123, 18 h; procedure, shortened: as §1
Staphylococcus aureus [6] = experiment: Antibacterial activity against methicillin-resistant Staphylococcus aureus USA400 NRS123 clinical isolate after 20 hrs by broth microdilution method; format: functional; settings: USA400 NRS123, 20 h; procedure, shortened: as §2
Staphylococcus aureus [7] = experiment: Bactericidal activity against methicillin-resistant Staphylococcus aureus USA100 NRS382 clinical isolate after 18 hrs by broth microdilution method; format: functional; settings: USA100 NRS382, 18 h; procedure, shortened: as §1
HaCaT [8] = experiment: Cytotoxicity against human HaCaT cells up to 64 ug/ml after 2 hrs by MTS assay; format: cell-based
Procedure, shortened: (§3)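 Keratinocytes grown in DMEM with 10% FBS at 37 °C, 5% CO2; exposed in triplicate to 8, 16, 32 and 64 µg/mL for 2 h. DMSO-matched controls. MTS added for 4 h, absorbance at 490 nm. Viability expressed as % of DMSO-treated cells (mean of triplicate ± SD); one-way ANOVA with Dunnett's test, P < 0.05.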

Staphylococcus aureus [9] = experiment: Antibacterial activity against methicillin-resistant Staphylococcus aureus USA400 NRS123 clinical isolate preincubated followed by bacterial subculturing for 2 weeks; format: functional
Staphylococcus aureus [10] = experiment: Antibacterial activity against methicillin-resistant Staphylococcus aureus USA300 NRS384 clinical isolate after 20 hrs by broth microdilution method; format: functional; settings: USA300 NRS384, 20 h; procedure, shortened: as §2
Staphylococcus aureus [11] = experiment: Bactericidal activity against methicillin-resistant Staphylococcus aureus USA300 NRS384 clinical isolate after 18 hrs by broth microdilution method; format: functional; settings: USA300 NRS384, 18 h; procedure, shortened: as §1
Staphylococcus aureus [12] = experiment: Bactericidal activity against vancomycin-resistant Staphylococcus aureus VRSA4 after 18 hrs by broth microdilution method; format: functional; settings: VRSA4, 18 h; procedure, shortened: as §1
Staphylococcus aureus [13] = experiment: Antibacterial activity against Staphylococcus aureus RN4220 NRS107 clinical isolate after 20 hrs by broth microdilution method; format: functional; settings: RN4220 NRS107, 20 h; procedure, shortened: as §2
Staphylococcus aureus [14] = experiment: Bactericidal activity against vancomycin-resistant Staphylococcus aureus VRSA10 after 18 hrs by broth microdilution method; format: functional; settings: VRSA10, 18 h; procedure, shortened: as §1
Staphylococcus aureus [15] = experiment: Antibacterial activity against vancomycin-resistant Staphylococcus aureus VRSA4 after 20 hrs by broth microdilution method; format: functional; settings: VRSA4, 20 h; procedure, shortened: as §2
Staphylococcus aureus [16] = experiment: Antibacterial activity against methicillin-resistant Staphylococcus aureus USA100 NRS382 clinical isolate preincubated followed by bacterial subculturing for 2 weeks; format: functional
Staphylococcus aureus [17] = experiment: Antibacterial activity against methicillin-resistant Staphylococcus aureus USA200 NRS383 clinical isolate after 20 hrs by broth microdilution method; format: functional; settings: USA200 NRS383, 20 h; procedure, shortened: as §2
Staphylococcus aureus [18] = experiment: Antibacterial activity against methicillin-resistant Staphylococcus aureus USA200 NRS383 clinical isolate preincubated followed by bacterial subculturing for 2 weeks; format: functional
Staphylococcus aureus [19] = experiment: Antibacterial activity against vancomycin-resistant Staphylococcus aureus VRSA10 after 20 hrs by broth microdilution method; format: functional; settings: VRSA10, 20 h; procedure, shortened: as §2
Staphylococcus aureus [20] = experiment: Bactericidal activity against methicillin-resistant Staphylococcus aureus USA400 assessed as time required to reduce log10CFU of bacterial load at 4 times MIC by time kill assay; format: functional
[21] = Apparent permeability across basolateral to apical side in human Caco2 cells at 10 uM after 2 hrs by LC-MS/MS method; format: ADME, cell-based; settings: Caco-2
Staphylococcus aureus [22] = experiment: Bactericidal activity against methicillin-resistant Staphylococcus aureus USA400 NRS123 clinical isolate assessed as disruption of bacterial membrane by measuring leakage of 280 nM absorbing material at 5 times MIC after 30 mins by spectrophotometric method; format: functional
J774 = experiment: Cytotoxicity against mouse J774 cells at 8 ug/ml after 24 hrs by MTS assay; format: cell-based; settings: j774, 24 h
Procedure, shortened: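 Murine macrophages cultured in DMEM plus 10% FBS, 37 °C, 5% CO2; compounds at 8, 16, 32, 64 µg/mL in triplicate for 24 h against DMSO-matched controls. MTS reagent 4 h, read at OD490. Viability as % of DMSO control (triplicate mean ± SD); one-way ANOVA, Dunnett's post hoc, P < 0.05.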

HaCaT [23] = experiment: Cytotoxicity against human HaCaT cells up to 32 ug/ml after 2 hrs by MTS assay; format: cell-based; procedure, shortened: as §3
Staphylococcus aureus [24] = experiment: Bactericidal activity against methicillin-resistant Staphylococcus aureus USA400 NRS123 clinical isolate assessed as disruption of bacterial membrane by measuring leakage of 260 nM absorbing material at 5 times MIC after 30 mins by spectrophotometric method; format: functional

Row | Structure (SMILES) | MBC (Staphylococcus aureus [1]) | MIC (Staphylococcus aureus [2]) | Activity (Staphylococcus aureus [3]) | MBC (Staphylococcus aureus [4]) | MBC (Staphylococcus aureus [5]) | MIC (Staphylococcus aureus [6]) | MBC (Staphylococcus aureus [7]) | Activity (Staphylococcus aureus [9]) | MIC (Staphylococcus aureus [10]) | MBC (Staphylococcus aureus [11]) | MBC (Staphylococcus aureus [12]) | MIC (Staphylococcus aureus [13]) | MBC (Staphylococcus aureus [14]) | MIC (Staphylococcus aureus [15]) | Activity (Staphylococcus aureus [16]) | MIC (Staphylococcus aureus [17]) | Activity (Staphylococcus aureus [18]) | MIC (Staphylococcus aureus [19]) | Time (Staphylococcus aureus [20]) | also measured
1 | CCCCCOc1ccc(NC(=O)Nc2ccc(/C(C)=N/NC(=N)N)cc2)cc1 | 4 µg/mL (≈ 10.1 µM) | 4 µg/mL (≈ 10.1 µM) | Active | 8 µg/mL (≈ 20.2 µM) | 16 µg/mL (≈ 40.4 µM) | 4 µg/mL (≈ 10.1 µM) | 4 µg/mL (≈ 10.1 µM) | Active | 4 µg/mL (≈ 10.1 µM) | 4 µg/mL (≈ 10.1 µM) | 4 µg/mL (≈ 10.1 µM) | 4 µg/mL (≈ 10.1 µM) | 8 µg/mL (≈ 20.2 µM) | 4 µg/mL (≈ 10.1 µM) | Active | 4 µg/mL (≈ 10.1 µM) | Active | 4 µg/mL (≈ 10.1 µM) |  | Activity (HaCaT [8]): Non-Toxic
2 | C/C(=N\NC(=N)N)c1ccc(NC(=O)Nc2ccc(OCCCC(C)C)cc2)cc1 | 8 µg/mL (≈ 19.5 µM) | 4 µg/mL (≈ 9.74 µM) | Active | 4 µg/mL (≈ 9.74 µM) | 8 µg/mL (≈ 19.5 µM) | 4 µg/mL (≈ 9.74 µM) | 8 µg/mL (≈ 19.5 µM) | Active | 8 µg/mL (≈ 19.5 µM) | 8 µg/mL (≈ 19.5 µM) | 4 µg/mL (≈ 9.74 µM) | 4 µg/mL (≈ 9.74 µM) | 4 µg/mL (≈ 9.74 µM) | 4 µg/mL (≈ 9.74 µM) | Active | 4 µg/mL (≈ 9.74 µM) | Active | 4 µg/mL (≈ 9.74 µM) | <=4 hr | 
3 | CNC(=C[N+](=O)[O-])NCCSCc1ccc(CN(C)C)o1 [RANITIDINE] |  |  |  |  |  |  |  |  |  |  |  |  |  |  |  |  |  |  |  | Papp B→A at 2 h, 10 µM [21]: 2.31 ×10⁻⁶ cm/s
4 | C/C(=N\NC(=N)N)c1ccc(NC(=O)Nc2ccc(OCCC(C)C)cc2)cc1 | 4 µg/mL (≈ 10.1 µM) | 4 µg/mL (≈ 10.1 µM) | Active | 4 µg/mL (≈ 10.1 µM) | 4 µg/mL (≈ 10.1 µM) | 2 µg/mL (≈ 5.04 µM) | 4 µg/mL (≈ 10.1 µM) | Active | 2 µg/mL (≈ 5.04 µM) | 4 µg/mL (≈ 10.1 µM) | 4 µg/mL (≈ 10.1 µM) | 2 µg/mL (≈ 5.04 µM) | 4 µg/mL (≈ 10.1 µM) | 4 µg/mL (≈ 10.1 µM) | Active | 2 µg/mL (≈ 5.04 µM) | Active | 2 µg/mL (≈ 5.04 µM) | <=4 hr | Activity (Staphylococcus aureus [22]): inactive; Activity (J774): Toxic; Activity (HaCaT [23]): Non-Toxic; Activity (Staphylococcus aureus [24]): inactive
